Key:
[1] = Cytotoxicity against human LCC-6 cells after 5 days by MTS assay; assay type: cell-based; settings: LCC-6, 120 h
How it was run: (§1)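 Cells seeded in 96-well plates (6000/well for LCC6 and LCC6MDR) and exposed to a range of derivative concentrations, dissolved in DMSO at no more than 1% final, for 5 days at 37 °C. Viability read by MTS; IC50 taken from dose–response curves. Three repeats, mean ± SEM. LCC6 lines grown in DMEM with 10% heat-inactivated FBS; L929 is a mouse fibroblast line.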

L929 = assay: Cytotoxicity against mouse L929 cells after 5 days by MTS assay; assay type: cell-based; settings: L929, 120 h; how it was run: as §1
Homo sapiens = species: Homo sapiens; assay: Reversal of p-glycoprotein-mediated drug resistant in human LCC-6/MDR cells assessed as potentiation of paclitaxel-induced cytotoxicity at 1 uM after 5 days by MTS assay; assay type: cell-based
How it was run: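 LCC6MDR cells (6000/well, DMEM with 10% FBS) given paclitaxel over a range of doses, with or without 1 μM modulator, for 5 days at 37 °C; MTS read-out. IC50 from dose–response curves, and RF = IC50 without / IC50 with 1.0 μM modulator. N = 2–4 independent experiments, mean ± SEM.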

[2] = molecular target: T1, Broad substrate specificity ATP-binding cassette transporter ABCG2 (Homo sapiens, UniProt Q9UNQ0); assay: Reversal of BCRP-mediated drug resistant in human HEK293/R2 cells assessed as potentiation of topotecan-induced cytotoxicity at 1 uM after 5 days by MTS assay; assay type: cell-based; settings: hek293/r2, 120 h
T1 sequence (Q9UNQ0 whole entry): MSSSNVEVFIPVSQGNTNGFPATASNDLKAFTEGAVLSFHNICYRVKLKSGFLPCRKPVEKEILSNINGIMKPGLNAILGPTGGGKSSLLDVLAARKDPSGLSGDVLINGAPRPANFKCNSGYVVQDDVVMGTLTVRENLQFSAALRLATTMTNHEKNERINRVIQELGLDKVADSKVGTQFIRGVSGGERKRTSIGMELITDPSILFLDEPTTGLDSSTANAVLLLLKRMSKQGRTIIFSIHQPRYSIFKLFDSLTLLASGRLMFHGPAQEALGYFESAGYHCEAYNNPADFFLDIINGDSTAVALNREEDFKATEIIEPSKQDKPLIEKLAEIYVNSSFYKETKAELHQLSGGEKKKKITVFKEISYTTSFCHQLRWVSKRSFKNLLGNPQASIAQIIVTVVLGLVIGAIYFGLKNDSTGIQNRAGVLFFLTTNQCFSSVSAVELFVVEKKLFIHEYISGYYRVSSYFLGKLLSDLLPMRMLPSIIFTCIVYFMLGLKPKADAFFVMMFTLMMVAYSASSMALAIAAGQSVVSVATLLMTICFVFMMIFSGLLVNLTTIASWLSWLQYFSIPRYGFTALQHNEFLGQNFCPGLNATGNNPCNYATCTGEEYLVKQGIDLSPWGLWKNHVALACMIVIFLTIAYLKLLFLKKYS

[3] = molecular target: T1, Broad substrate specificity ATP-binding cassette transporter ABCG2; assay: Reversal of BCRP-mediated drug resistant in human MCF7-MX100 cells assessed as potentiation of topotecan-induced cytotoxicity at 1 uM after 5 days by MTS assay; assay type: cell-based; settings: mcf7-mx100, 120 h
[4] = molecular target: Multidrug resistance-associated protein 1 (Homo sapiens, UniProt P33527); assay: Reversal of MRP1-mediated drug resistant in human 2008/MRP1 cells assessed as potentiation of doxorubicin-induced cytotoxicity at 1 uM after 5 days by MTS assay; assay type: cell-based; settings: 2008/mrp1, 120 h
[5] = Cytotoxicity against multidrug resistant human LCC6MDR cells after 5 days by MTS assay; settings: 120 h
NCI/ADR-RES = assay: Modulation of p-glycoprotein-mediated drug resistant in human MCF7/ADR cells assessed as increase of daunomycin accumulation at 100 uM; assay type: cell-based

Chain of Multidrug resistance-associated protein 1 (P33527 whole entry): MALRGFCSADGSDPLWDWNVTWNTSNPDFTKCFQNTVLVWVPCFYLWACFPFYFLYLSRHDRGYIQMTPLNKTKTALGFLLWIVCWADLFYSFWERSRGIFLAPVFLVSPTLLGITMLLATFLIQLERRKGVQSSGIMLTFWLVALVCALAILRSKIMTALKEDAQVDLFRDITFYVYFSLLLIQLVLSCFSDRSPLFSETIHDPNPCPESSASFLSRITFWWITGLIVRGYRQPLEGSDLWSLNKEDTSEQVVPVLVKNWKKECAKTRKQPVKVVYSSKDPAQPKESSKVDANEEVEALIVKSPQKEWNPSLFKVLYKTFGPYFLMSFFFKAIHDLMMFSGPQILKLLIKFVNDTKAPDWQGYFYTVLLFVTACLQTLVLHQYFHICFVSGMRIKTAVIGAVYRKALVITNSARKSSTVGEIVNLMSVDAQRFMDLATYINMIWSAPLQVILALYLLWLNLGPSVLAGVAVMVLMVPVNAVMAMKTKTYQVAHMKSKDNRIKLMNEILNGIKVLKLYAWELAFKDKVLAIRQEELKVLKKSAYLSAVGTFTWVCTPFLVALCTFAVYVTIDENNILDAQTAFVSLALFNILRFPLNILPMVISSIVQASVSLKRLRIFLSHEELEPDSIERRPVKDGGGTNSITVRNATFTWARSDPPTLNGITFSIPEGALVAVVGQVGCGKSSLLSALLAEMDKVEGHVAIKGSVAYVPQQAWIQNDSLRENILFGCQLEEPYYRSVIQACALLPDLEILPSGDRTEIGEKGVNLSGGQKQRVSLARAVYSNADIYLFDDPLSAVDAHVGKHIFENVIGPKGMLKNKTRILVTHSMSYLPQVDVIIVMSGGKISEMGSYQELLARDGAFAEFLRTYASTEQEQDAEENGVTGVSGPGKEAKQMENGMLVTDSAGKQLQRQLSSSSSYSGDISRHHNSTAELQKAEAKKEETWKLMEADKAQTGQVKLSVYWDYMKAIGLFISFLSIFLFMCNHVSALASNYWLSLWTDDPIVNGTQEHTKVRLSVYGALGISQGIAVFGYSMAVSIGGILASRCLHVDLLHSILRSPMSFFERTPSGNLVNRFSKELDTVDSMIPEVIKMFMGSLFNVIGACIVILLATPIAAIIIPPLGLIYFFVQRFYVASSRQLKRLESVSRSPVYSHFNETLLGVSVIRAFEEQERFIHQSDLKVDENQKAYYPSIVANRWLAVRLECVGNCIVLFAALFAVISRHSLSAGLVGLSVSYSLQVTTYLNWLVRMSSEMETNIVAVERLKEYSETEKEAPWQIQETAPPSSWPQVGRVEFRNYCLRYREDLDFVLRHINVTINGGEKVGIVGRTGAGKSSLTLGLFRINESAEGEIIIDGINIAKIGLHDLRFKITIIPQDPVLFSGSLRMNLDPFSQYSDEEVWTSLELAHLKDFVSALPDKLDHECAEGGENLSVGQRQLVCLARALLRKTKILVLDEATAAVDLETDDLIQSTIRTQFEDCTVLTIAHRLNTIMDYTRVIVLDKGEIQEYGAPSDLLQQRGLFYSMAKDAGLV

Row | SMILES | IC50 [1] [µM] | IC50 (L929) [µM] | fold change (FC) (Homo sapiens) | fold change (FC) [2] | fold change (FC) [3] | fold change (FC) [4] | IC50 [5] [µM] | Activity (NCI/ADR-RES) [%]
1 | COc1ccc(C(=O)OCCOc2c(-c3ccc(OC)c(OC)c3)oc3cc(OC)cc(OC)c3c2=O)cc1 | > 100 | > 100 | 11.3 | 12.1 | 7.3 | 1.5 | > 100 | –
2 | COc1cc(O)c2c(=O)c(OC)c(-c3ccc(OC)c(OC)c3)oc2c1 [RETUSIN] | > 100 | > 100 | 3.7 | 13 | 19.3 | 0.7 | > 100 | –
3 | COc1cc(OC)c2c(=O)c(OCC(=O)c3ccc(OC)c(OC)c3)c(-c3ccc(OC)c(OC)c3)oc2c1 | > 100 | > 100 | 1.3 | 1.4 | 1.4 | 0.9 | > 100 | –
4 | COc1cc(OC)c2c(=O)c(OC(=O)c3cc(OC)c(OC)c(OC)c3)c(-c3ccc(OC)c(OC)c3)oc2c1 | > 79 | 74.1 | 2.1 | 5.8 | 9.6 | 0.9 | 87.4 | –
5 | COc1cc(OC)c2c(=O)c(OCCOC(=O)c3ccc(OC)c(OC)c3)c(-c3ccc(OC)c(OC)c3)oc2c1 | > 100 | > 100 | 6.4 | 4.6 | 6.7 | 1.2 | > 100 | –
6 | COc1cc(OC)c2c(=O)c(OCCOc3cc4c(Nc5ccc(F)c(Cl)c5)ncnc4cc3OC)c(-c3ccc(OC)c(OC)c3)oc2c1 | > 100 | > 100 | 1.5 | 4.3 | 1.2 | 1 | > 100 | –
7 | COc1cc(OC)c2c(=O)c(OCCO)c(-c3ccc(OC)c(OC)c3)oc2c1 | > 100 | > 100 | 1.4 | 3.9 | 1.5 | 0.8 | > 100 | –
8 | COc1cc(OC)c2c(=O)c(OCCOC(=O)/C=C/c3cc(OC)c(OC)c(OC)c3)c(-c3ccc(OC)c(OC)c3)oc2c1 | > 100 | > 100 | 6 | 14 | 9.1 | 1.5 | > 100 | –
9 | COc1cc(OC)c2c(=O)c(O[C@@H]3O[C@H](CO[C@@H]4O[C@@H](C)[C@H](OC)[C@@H](OC)[C@H]4OC)[C@@H](OC)[C@H](OC)[C@H]3OC)c(-c3ccc(OC)c(OC)c3)oc2c1 | > 100 | > 100 | 1 | 1.5 | 5.3 | 1.4 | > 100 | –
10 | O=c1c(O)c(-c2ccc(O)c(O)c2)oc2cc(O)cc(O)c12 [QUERCETIN] | > 100 | > 100 | – | – | – | – | > 100 | 202
11 | COc1cc(OC)c2c(=O)c(OC)c(-c3ccc(OC)c(OC)c3)oc2c1 | > 100 | > 100 | 1.9 | 8.7 | 7.9 | 0.8 | > 100 | –
12 | COc1cc(OC)c2c(=O)c(O)c(-c3ccc(OC)c(OC)c3)oc2c1 | > 100 | > 100 | 1.7 | 3.3 | 6 | 0.7 | > 100 | –
13 | COc1cc(OC)c2c(=O)c(OCCn3cnc4c(=O)n(C)c(=O)n(C)c43)c(-c3ccc(OC)c(OC)c3)oc2c1 | > 100 | > 100 | 1.2 | 1.4 | 1.4 | 1 | > 100 | –
14 | C[C@@H]1O[C@@H](OC[C@H]2O[C@@H](Oc3c(-c4ccc(O)c(O)c4)oc4cc(O)cc(O)c4c3=O)[C@H](O)[C@@H](O)[C@@H]2O)[C@H](O)[C@H](O)[C@H]1O [RUTIN] | > 100 | > 100 | 0.9 | 1.3 | 4.3 | 1.2 | > 100 | –
15 | COc1cc(OC)c2c(=O)c(OCCOC(=O)c3cc(OC)c(OC)c(OC)c3)c(-c3ccc(OC)c(OC)c3)oc2c1 | > 100 | > 100 | 3.2 | 4.7 | 2 | 1.1 | > 100 | –
16 | COc1ccc(CCN(C)CCCC(C#N)(c2ccc(OC)c(OC)c2)C(C)C)cc1OC (configuration not stated) | – | – | – | – | – | – | – | 229
17 | COc1cc(OC)c2c(=O)c(OCc3cc(OC)c(OC)c(OC)c3)c(-c3ccc(OC)c(OC)c3)oc2c1 | 14.5 | 17.6 | 9.6 | 11.3 | 4.7 | 1.2 | 46.6 | –
18 | COc1cc(OC)c2c(=O)c(OCCn3cnc4c(N)ncnc43)c(-c3ccc(OC)c(OC)c3)oc2c1 | > 100 | > 100 | 1.1 | 1.2 | 1.2 | 0.8 | > 100 | –
